{"data": "Measurements from different studies", "target": "Adenosine receptor A2a (ADORA2A, Homo sapiens, UniProt P29274)"}
{"Structure (SMILES)": "OC[C@@]12C[C@@H]1[C@@H](n1cnc3c(N[C@@H](C4CCC4)C4CC4)nc(I)nc31)[C@H](O)[C@@H]2O", "observed": "ligand displacement", "technique": "radioligand", "Ki": "3.08 µM"}
{"Structure (SMILES)": "CCCCCCN1CCCn2c1nc1c2c(=O)n(C)c(=O)n1C", "observed": "ligand displacement", "technique": "radioligand", "notes": "cell membranes", "Ki": "2.07 µM"}
{"Structure (SMILES)": "CNC(=O)[C@@]12C[C@@H]1[C@@H](n1cnc3c(NCc4cn(-c5ccc(C(=O)NCCCF)cc5)nn4)nc(Cl)nc31)[C@H](O)[C@@H]2O", "observed": "ligand displacement", "technique": "radioligand", "notes": "cell membranes", "Ki": "1.84 µM"}
{"Structure (SMILES)": "c1coc(-c2nc3cc(CN4CCCCC4)ccc3o2)c1", "observed": "ligand displacement", "technique": "radioligand", "notes": "cell membranes", "Ki": "19 µM"}
{"Structure (SMILES)": "Oc1cccc(Nc2nc(-c3ccc(F)cc3F)cs2)c1", "observed": "cell-free assay", "Ki": "5.1 µM"}
{"Structure (SMILES)": "CCNC(=O)C1OC(n2cnc3c(N)nc(NN=CC4CCC=CO4)nc32)C(O)C1O (centres unmarked)", "observed": "ligand displacement", "technique": "radioligand", "Ki": "0.0233 µM"}
{"Structure (SMILES)": "c1coc(-c2nc3cc(CCN4CCOCC4)ccc3o2)c1", "observed": "ligand displacement", "technique": "radioligand", "notes": "cell membranes", "Ki": "11 µM"}
{"Structure (SMILES)": "CNC(=O)c1csc(Nc2cccc(C)n2)n1", "observed": "ligand displacement", "technique": "radioligand", "notes": "cell membranes", "Ki": "7.1 µM"}
{"Structure (SMILES)": "CCCCN1CCCn2c1nc1c2c(=O)n(CCC)c(=O)n1CCC", "observed": "ligand displacement", "technique": "radioligand", "notes": "cell membranes", "Ki": "1.39 µM"}
{"Structure (SMILES)": "Nc1nc(-c2ccccc2Cl)nn1C(=O)CCc1ccccc1", "observed": "ligand displacement", "technique": "radioligand", "notes": "cell membranes", "Ki": "0.63 µM"}
{"Structure (SMILES)": "CNC(=O)[C@@]12C[C@@H]1[C@@H](n1cnc3c(NCc4cccc(C#CCCCc5cn(-c6ccc(F)c(N)c6)nn5)c4)nc(Cl)nc31)[C@H](O)[C@@H]2O", "observed": "ligand displacement", "technique": "radioligand", "notes": "cell membranes", "Ki": "2.73 µM"}
